Where only a bound is given, the exact number is not on record here.

One data set relates to HBL-100. Kind of data set: Antiproliferative activity against human HBL100 cells incubated for 48 hrs by SRB assay. In kind it is functional. To be noted: HBL-100, 48 h. In a few lines:
(§1)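 Cells kept in RPMI 1640 with 5% FBS and 2 mM L-glutamine at 37 °C under 5% CO2. Seeded at 2500 (A549, HBL-100, HeLa, SW1573) or 5000 (T-47D, WiDr, BJ-hTERT) cells/well and left 24 h. Compounds added as serial dilutions (0.01−100 μM) for 48 h. SRB staining read at 530 and 620 nm. GI50 calculated by NCI formulas. Mean of at least two independent experiments ± SD.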
(In general: Sulforhodamine B stains cellular protein and so reports cell mass.)

Data set [1] is described as follows: Ratio of GI50 for antiproliferative activity against human hTERT-BJ cells incubated for 48 hrs by SRB assay to GI50 for antiproliferative activity against human SW1573 cells incubated for 48 hrs by SRB assay. In kind it is toxicity, cell-based. To be noted: hTERT-BJ cells versus SW1573 cells, read-out: RatioGI50. The method in brief: (§2)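 Selectivity is GI50 in the nontumor BJ-hTERT fibroblasts divided by GI50 in each tumor line. All values come from the same 48 h SRB assay, with 0.01−100 μM serial dilutions.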

For another data set, the system named is SW1573. Kind of data set: Antiproliferative activity against human SW1573 cells incubated for 48 hrs by SRB assay. In kind it is functional. To be noted: SW1573, 48 h. The method in brief: as §1
Data set [2] can be described thus: Ratio of GI50 for antiproliferative activity against human hTERT-BJ cells incubated for 48 hrs by SRB assay to GI50 for antiproliferative activity against human T47D cells incubated for 48 hrs by SRB assay. In kind it is toxicity, cell-based. To be noted: hTERT-BJ cells versus T47D cells, read-out: RatioGI50. The method in brief: as §2
The nature of data set [3]: Ratio of GI50 for antiproliferative activity against human hTERT-BJ cells incubated for 48 hrs by SRB assay to GI50 for antiproliferative activity against human WiDr cells incubated for 48 hrs by SRB assay. To be noted: hTERT-BJ cells versus WiDr cells, read-out: RatioGI50. In kind it is toxicity, cell-based. In a few lines:
as §2

The next data set deals with A549. Kind of data set: Antiproliferative activity against human A549 cells incubated for 48 hrs by SRB assay. To be noted: A549, 48 h. In kind it is functional. The method in brief:
as §1

In another data set the test system is HeLa. Kind of data set: Antiproliferative activity against human HeLa cells incubated for 48 hrs by SRB assay. In kind it is functional. The method in brief:
as §1

In another data set the test system is T47D. Kind of data set: Antiproliferative activity against human T47D cells incubated for 48 hrs by SRB assay. In kind it is functional. The method in brief:
as §1

The nature of data set [4]: Ratio of GI50 for antiproliferative activity against human hTERT-BJ cells incubated for 48 hrs by SRB assay to GI50 for antiproliferative activity against human HeLa cells incubated for 48 hrs by SRB assay. In kind it is toxicity, cell-based. To be noted: hTERT-BJ cells versus HeLa cells, read-out: RatioGI50. The method in brief:
as §2

Another data set relates to WiDr. Kind of data set: Antiproliferative activity against human WiDr cells incubated for 48 hrs by SRB assay. In kind it is functional. In a few lines:
as §1

As a reminder, the GI50 is the concentration giving 50% growth inhibition. A low value points to greater sensitivity of the cells. `C[C@]1(O)CC[C@H]2[C@H]3[C@H](O[C@]4([C@@H]5C[C@]6(C)C(=O)O[C@H]5C[C@@]6(C)O)CC[C@@]31O4)[C@@H](O)[C@]13O[C@H]1C=CC(=O)[C@]23C`: the GI50 in the data set on HBL-100, in the data set with SW1573, with A549, in the data set on HeLa, with T47D and in the data set with WiDr was more than 10 µM throughout. Besides, the selectivity ratio at 48 h in data set [1], in [2], in data set [3] and in [4] was 2 to 10 in each case.

For `CC1=C(C)C(=O)O[C@@H]([C@]2(C)OC(O)[C@]34CC[C@H]5[C@@H]([C@H](O)C=C6C=CCC(=O)[C@@]65C)[C@@H]3CC[C@H]24)C1` (stereo not given in full), the GI50 with HBL-100, in the data set on SW1573, in the data set with A549, in the data set with HeLa, in the data set with T47D and with WiDr was more than 10 µM each time. Moreover, the selectivity ratio at 48 h in data set [1], in [2], in [3] and in data set [4] was 2 to 10 throughout.

As for `CC1=C(C)C(=O)O[C@@H]([C@]2(C)OC(O)[C@@]34CC[C@H]5[C@@H](CC=C6CC=CC(=O)[C@@]65C)[C@](O)(CC[C@H]23)O4)C1` (stereo not given in full), the GI50 was more than 10 µM with HBL-100; more than 10 µM in the data set with SW1573; more than 10 µM in the data set on A549; more than 100 µM in the data set on HeLa; more than 10 µM with T47D; more than 10 µM with WiDr. Also, the selectivity ratio at 48 h in [1], in [2], in data set [3] and in [4] was 2 to 10 each time.

As to `CC1=C(C)C(=O)O[C@@H]([C@](C)(O)[C@H]2CC[C@H]3[C@@H]4[C@@H](O)C=C5[C@@H](O)C=CC(=O)[C@]5(C)[C@H]4CC[C@]23CO)C1`, the concentration for 50% growth inhibition (GI50) with HBL-100, with SW1573, with A549, in the data set on HeLa, with T47D and in the data set with WiDr was more than 10 µM each time. Besides, the selectivity ratio at 48 h in [1], in data set [2], in data set [3] and in data set [4] was 2 to 10 each time.

On to `CC1=C(CO)C(=O)O[C@@H]([C@]2(C)OC(O)[C@@]34CC[C@H]5[C@@H](CC=C6CC=CC(=O)[C@@]65C)[C@](O)(CC[C@H]23)O4)C1` (stereo not given in full), for which the GI50 in the data set with HBL-100, with SW1573, in the data set with A549, in the data set with HeLa, in the data set with T47D and with WiDr was more than 10 µM throughout. Besides, the selectivity ratio at 48 h in data set [1], in [2], in [3] and in [4] was 2 to 10 throughout.

`C[C@]12C(=O)CC=CC1=C[C@H]1O[C@]3([C@@H]4C[C@]5(C)C(=O)O[C@H]4C[C@@]5(C)O)CC[C@@]4(O3)[C@H]1[C@@H]2CC[C@]4(C)O`: the GI50 in the data set with HBL-100, in the data set with SW1573, with A549, in the data set on HeLa, with T47D and with WiDr was more than 10 µM each time. Moreover, the selectivity ratio at 48 h in data set [1], in [2], in data set [3] and in data set [4] was 2 to 10 each time.

The values are drawn from ChEMBL document CHEMBL4316659, “Selective Antiproliferative Withanolides from Species in the Genera Eriolarynx and Deprea” (J Nat Prod, 2019).
